Assays:
wild-type menin = wild-type menin (Homo sapiens, UniProt O00255); experiment: Thermal shift assay, wild-type menin; type: binding
M278K menin mutant = M278K menin mutant (Homo sapiens, UniProt O00255, M278K); experiment: Thermal shift assay, M278K menin mutant; type: binding
Y323K menin mutant = Y323K menin mutant (Homo sapiens, UniProt O00255, Y323K); experiment: Thermal shift assay, Y323K menin mutant; type: binding
menin-MLL-AF9 complex = menin-MLL-AF9 complex (Homo sapiens, UniProt O00255); experiment: Co-immunoprecipitation in HEK293 cells transfected with Flag-MLL-AF9; type: cell-based
In short: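 Menin co-precipitating with Flag-MLL-AF9 was detected by Western blot. Untransfected cells controlled for endogenous menin and for absence of MLL-AF9. Menin and MLL-AF9 expression levels were also checked by Western blot.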

MLL-AF9 transduced BMC = experiment: MTT cell viability assay, MLL-AF9 transduced BMC; type: cell-based, mouse
In short: (§1)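 Retrovirally transduced mouse bone marrow cells were grown in IMDM with 15% FBS, 1% penicillin/streptomycin and IL-3. Growth inhibition by the test compound was measured by MTT viability assay. Quadruplicates, mean ± s.d.; three experiments.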

MLL-ENL transduced BMC = experiment: MTT cell viability assay, MLL-ENL transduced BMC; type: cell-based, mouse
In short: as §1

E2A-HLF transduced BMC = experiment: MTT cell viability assay, E2A-HLF transduced BMC; type: cell-based, mouse
In short: as §1

MLL-AF9 transformed BMC [1] = experiment: Methylcellulose colony formation assay, MLL-AF9 transformed BMC; type: cell-based, mouse; conditions: 7 days
In short: (§2)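 Transduced BMC were plated at 5×10³ cells/ml in methylcellulose medium containing 20% IMDM, 1% penicillin/streptomycin, IL-3 and either the test compound or 0.25% DMSO. Colonies were stained with iodonitrotetrazolium chloride (1 mg/ml final, 37 °C, 30 min) and counted. For a second round, unstained colonies were counted, washed out in PBS, and 5×10³ cells were replated in the same medium with compound, then stained and counted.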

E2A-HLF transformed BMC [2] = experiment: Methylcellulose colony formation assay, E2A-HLF transformed BMC; type: cell-based, mouse
In short: as §2

MLL-AF9 transformed BMC [3] = experiment: Differentiation by morphology; type: cell-based, mouse; conditions: 7 to 10 days, 25 μM
MLL-ENL transformed BMC = experiment: Differentiation by morphology, MLL-ENL transformed BMC; type: cell-based, mouse
E2A-HLF transformed BMC [4] = experiment: Differentiation by morphology, E2A-HLF transformed BMC; type: cell-based, mouse
[5] = tested on: CD11b expression in MLL-AF9 transformed BMC; experiment: CD11b expression by flow cytometry, MLL-AF9 transformed BMC; type: cell-based, mouse; conditions: 7 days of treatment
In short: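 BMC were cultured in IMDM with 15% FBS, penicillin/streptomycin and IL-3, and plated at 5×10⁵ cells/ml with the test compound or 0.25% DMSO. Every 48h the medium was changed, viable density restored and compound resupplied. 1.5×10⁵ cells were washed in PBS/1% FBS/0.1% NaN₃, stained with Pacific Blue anti-mouse CD11b (4 °C, 30 min), then Annexin V-FITC/PI, and run on flow cytometry. Triplicates, mean ± s.d.; one-way ANOVA against DMSO; three experiments.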

Hoxa9 [6] = experiment: Quantitative RT-PCR of Hoxa9 in MLL-AF9 transduced BMC; type: cell-based, mouse; conditions: 6 days
Meis1 [7] = experiment: Quantitative RT-PCR of Meis1 in MLL-AF9 transduced BMC; type: cell-based, mouse; conditions: 6 days
[8] = tested on: menin and MLL-AF9 at the Hoxa9 locus; experiment: ChIP at the Hoxa9 locus in MLL-AF9 transduced BMC; type: cell-based, mouse; conditions: 12.5 μM
In short: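 ChIP used BMC exposed to the test compound at 12.5 μM or to DMSO. Antibodies were against menin and AF9, with IgG as control. Enrichment was read at two sites in the Hoxa9 promoter region. Duplicate samples, mean ± s.d.; two experiments.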

[9] = tested on: MV4;11 (harboring MLL-AF4); experiment: MTT cell viability assay, MV4; type: cell-based, human; conditions: MV4;11, MTT, 72h
In short: (§3)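 Growth inhibition was read by MTT viability assay, with 72h treatment stated for KOPN-8 and MV4;11. Media: KOPN-8 and ML-2, RPMI-1640 with 10% FBS. MV4;11, RPMI-1640 with 10% FBS, 1% penicillin/streptomycin and NEAA. MonoMac-6, RPMI-1640 with 15% FBS, human insulin, penicillin/streptomycin and NEAA. For KOPN-8 and MV4;11: four samples, mean ± s.d., three experiments.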

KOPN-8 (MLL-ENL) = experiment: MTT cell viability assay, KOPN-8; type: cell-based, human; conditions: KOPN-8, MTT, 72h
In short: as §3

ML-2 (MLL-AF6) = experiment: MTT cell viability assay, ML-2; type: cell-based, human; conditions: ML-2, MTT
In short: as §3

MonoMac6 (MLL-AF9) = experiment: MTT cell viability assay, MonoMac6; type: cell-based, human
In short: as §3

[10] = tested on: Kasumi-1, ME-1, HAL-01 and REH; experiment: Growth of human acute leukemia cell lines lacking MLL fusions; type: cell-based; conditions: low HOXA9: Kasumi-1, ME-1, HAL-01, REH
MV4;11 = experiment: Annexin V/PI apoptosis assay, MV4; type: cell-based, human; conditions: MV4;11, 48h
In short: (§4)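 Cells were seeded at 5×10⁵ cells/ml and exposed to the test compound or vehicle (0.25% DMSO final) for 48h at 37 °C in 5% CO₂. 1.5×10⁵ cells were then stained with Annexin V-FITC and propidium iodide in Annexin V binding buffer for 10 min at room temperature in the dark, and analysed by flow cytometry. Three experiments in triplicate; mean and SD.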

MonoMac6 = experiment: Annexin V/PI apoptosis assay, MonoMac6; type: cell-based, human; conditions: MonoMac6, 48h
In short: as §4

MV4;11 leukemia cells = experiment: Cell cycle analysis by FACS after PI staining, MV4; type: cell-based, human; conditions: MV4;11, PI staining
[11] = tested on: CD11b expression in THP-1 cells; experiment: CD11b expression by flow cytometry, THP-1; type: cell-based, human; conditions: THP-1, 6 days of treatment
HOXA9 [12] = experiment: qRT-PCR of HOXA9 in THP-1 cells; type: cell-based, human; conditions: THP-1, 6 days
In short: (§5)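 THP-1 cells in RPMI-1640 with 10% FBS, 1% penicillin/streptomycin and NEAA were treated with the test compound for 6 days. Total RNA (100–1000 ng) was reverse transcribed, and TaqMan qPCR measured human HOXA9 or MEIS1, normalised to 18S rRNA by the comparative Ct method. Duplicates, mean ± s.d.; three experiments.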

MEIS1 [13] = experiment: qRT-PCR of MEIS1 in THP-1 cells; type: cell-based, human; conditions: THP-1, 6 days
In short: as §5

Chain of M278K menin mutant (O00255 whole entry M278K): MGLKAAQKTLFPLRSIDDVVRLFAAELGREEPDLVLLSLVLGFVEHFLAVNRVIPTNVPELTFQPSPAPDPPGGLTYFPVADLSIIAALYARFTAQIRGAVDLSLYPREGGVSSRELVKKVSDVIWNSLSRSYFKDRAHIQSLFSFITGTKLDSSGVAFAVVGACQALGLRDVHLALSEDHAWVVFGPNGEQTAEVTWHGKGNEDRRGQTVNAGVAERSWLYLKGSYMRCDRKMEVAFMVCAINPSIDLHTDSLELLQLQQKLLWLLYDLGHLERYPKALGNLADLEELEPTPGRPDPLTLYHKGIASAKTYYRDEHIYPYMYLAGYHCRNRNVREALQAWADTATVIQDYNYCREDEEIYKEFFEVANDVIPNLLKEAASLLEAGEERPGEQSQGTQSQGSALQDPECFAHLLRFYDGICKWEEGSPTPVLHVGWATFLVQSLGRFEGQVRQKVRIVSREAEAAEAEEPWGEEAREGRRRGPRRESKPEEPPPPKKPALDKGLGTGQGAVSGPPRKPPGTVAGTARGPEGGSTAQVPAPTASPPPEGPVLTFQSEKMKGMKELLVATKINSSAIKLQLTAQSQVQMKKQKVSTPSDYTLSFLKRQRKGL
Chain of Y323K menin mutant (O00255 whole entry Y323K): as the sequence (O00255 whole entry M278K) above, with K278M, Y323K counted along it
Chain of menin-MLL-AF9 complex (O00255 whole entry, one chain of several): as the sequence (O00255 whole entry M278K) above, with K278M counted along it
Chain of wild-type menin (O00255 whole entry): as the sequence (O00255 whole entry M278K) above, with K278M counted along it

CCCc1cc2c(N3CCN(C4=NCC(C)(C)S4)CC3)ncnc2s1 [MI-2]
binding to wild-type menin (wild-type menin): clearly observed binding | binding to M278K menin mutant (M278K menin mutant): no binding | binding to Y323K menin mutant (Y323K menin mutant): no binding | disruption of the menin-MLL-AF9 complex (co-IP) (menin-MLL-AF9 complex): very efficiently disrupted | GI50 (MLL-AF9 transduced BMC): ~5 µM | GI50 (MLL-ENL transduced BMC): ~5 µM | GI50 (E2A-HLF transduced BMC): > 50 µM | effect on colony formation (MLL-AF9 transformed BMC [1]): substantially reduced colony formation | effect on the number, size and morphology of colonies (E2A-HLF transformed BMC [2]): only a limited effect | differentiation (cell morphology) (MLL-AF9 transformed BMC [3]): substantial changes in morphology, indicative of monocytic differentiation | differentiation (cell morphology) (MLL-ENL transformed BMC): observed differentiation | differentiation (cell morphology) (E2A-HLF transformed BMC [4]): did not differentiate | expression of CD11b [5]: substantially increased | decrease of Hoxa9 expression level (Hoxa9 [6]; 12.5 μM): > 80% | decrease of Hoxa9 expression level (Hoxa9 [6]; 25 μM): > 80% | decrease of Meis1 expression level (Meis1 [7]; 12.5 μM): > 80% | decrease of Meis1 expression level (Meis1 [7]; 25 μM): > 80% | binding of menin and MLL-AF9 to the Hoxa9 locus (ChIP) [8]: decreased binding of menin and MLL-AF9 | GI50 [9]: 9.5 µM | GI50 (KOPN-8 (MLL-ENL)): 7.2 µM | GI50 (ML-2 (MLL-AF6)): 8.7 µM | GI50 (MonoMac6 (MLL-AF9)): 18 µM | effect on proliferation [10]: very limited effect | Annexin V (+) and Annexin V/PI (+)/(+) cells (apoptosis) (MV4;11): substantial, and dose-dependent increase | Annexin V (+) and Annexin V/PI (+)/(+) cells (apoptosis) (MonoMac6): substantial, and dose-dependent increase | effect on cell cycle progression (MV4;11 leukemia cells): consistent increase in the number of cells in G0/G1 phase | CD11b positive cells [11]: substantial increase in CD11b positive cells | expression of HOXA9 (HOXA9 [12]): substantially reduced expression | expression of MEIS1 (MEIS1 [13]): substantially reduced expression
